In the library only some 4.1% were active in any assay of this set; here they are far more common.
HCV NS3 hel inh = blocks Hepatitis C virus NS3 helicase unwinding. NS3 helicase DNA unwinding, Cy5 molecular beacon fluorescence. AID 1800. inhibition, % at 10.9 µM. 0.56% of 290,000 active;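 active = inhibition above the mean of all tested compounds plus 3 SD, set per campaign, cut at about 35% in these data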
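assay system = NS3 helicase fragment of HCV | buffer or medium = MOPS pH 6.5, MgCl2, DTT, Tween20, BSA | timing = 60 min unwinding reaction at 25 °C after ATP addition | signal = Cy5 beacon fluorescence read at start and 1 h | read-out basis = % inhibition of unwinding | control set = low DMSO, high thioflavine S at 110 µM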
MEKK3 PB1 HTS = raises or lowers MEK5 binding to the human MEKK3 PB1 domain; Q99759; bead-based flow cytometry, Alexa488-MEK5 binding to MEKK3; actives lie on both sides; 0 = blocked by unlabeled MEK5, 100 = vehicle; binding response (% of control), % at 10 µM; 1.4% of 290,000 active;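 active = binding response more than 3 SD above or below the average of its plate-row segment, actives on both sides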;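 also: Alexa488 bead fluorescence after subtracting the streptavidin-only scavenger bead signal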
MEKK2 WT-MEK5 = raises or lowers MEK5 binding to wildtype human MEKK2 PB1 domain | Q9Y2U5 | bead flow cytometry, Alexa488-MEK5 binding to MEKK2 WT; actives lie on both sides | binding response (% of control), % at 10 µM | 1.1% of 290,000 active; in the data active = binding response below about 67% or above about 130%
MEKK2 mut-MEK5 = signal of MEK5 binding to mutant human MEKK2 PB1 domain; bead flow cytometry, Alexa488-MEK5 binding to MEKK2 mutant; percent response, % at 10 µM; 0.35% of 290,000 active; in the data active = percent response above about 24%, passing the limit was not always enough
FID counter = fluorescent intercalator displacement, NS3 helicase counter-screen; DNA fluorescent intercalator displacement, fluorescence; inhibition, % at 7.9 µM; 0.17% of 290,000 active; AID 1845; in the data active = inhibition above about 37%;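 also: higher means more ethidium bromide displaced from hairpin DNA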
T cruzi inh = blocks replication of Trypanosoma cruzi | T. cruzi beta-gal in NIH3T3, luminescence, 90 h | AID 1885 | 1.4% of 300,000 active | inhibition, % (test concentration not listed);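 active = mean inhibition across valid replicates above about 55%, limit read from the data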;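 also: signal also drops with host cell toxicity which is not excluded here; higher percent means less beta-gal luminescence so fewer parasites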
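System – NIH/3T3 host cells with β-galactosidase reporter T. cruzi · Doses – single 50 nL compound addition per well in DMSO · Reagent – 5000 T. cruzi trypomastigotes/well · Medium – Low-serum DMEM with 2% FBS · Timing – ≥90 h infection period, 3 h prior cell attachment · Evaluation – parasite load inhibition, % · Technique – GalScreen luminescence, 60 min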
MEKK2wt confirm = raises or lowers MEK5 binding to wildtype human MEKK2, retest | shares compounds with MEKK3 PB1 HTS | bead flow cytometry, Alexa488-MEK5 binding to MEKK2 WT; actives lie on both sides | binding response (% of control), % at 10 µM | 2.4% of 5,900 active; in the data active = binding response below about 16% or above about 210%; inactive = in between
MEKK2mut confirm = signal of MEK5 binding to mutant human MEKK2, retest; shares compounds with MEKK3 PB1 HTS; bead flow cytometry, Alexa488-MEK5 binding to MEKK2 mutant; percent response, % at 10 µM; 2% of 5,900 active; AID 1893; in the data active = percent response mostly above about 71%, no sharp cut-off; inactive = mostly below about 38%;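 also: higher means compound restores mutant binding toward wildtype level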
MEKK3-MEK5 inh = MEKK3-MEK5 PB1 inhibition, single concentration confirmation; shares compounds with MEKK3 PB1 HTS; bead flow cytometry, Alexa488-MEK5 binding to MEKK3; stronger effect = lower value; binding response (% of control), % at 10 µM; 1.8% of 5,900 active;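 active = binding response below 72% of control, or above a set upper limit, though filed actives all read lower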
Each line names hits and unclear results; the compound was inactive in the other large screens (follow-up assays come after a bar, where shown); [ ] = remark or other dose.

COc1cc(Cl)c(C)cc1NC(=O)c1cc(S(=O)(=O)N(C)C)ccc1N1CCCC1	MEKK3 PB1 HTS 148 | MEKK2wt confirm inactive | MEKK2mut confirm inactive | MEKK3-MEK5 inh inactive
CC(=O)Nc1ccc(C(=O)NNC(=O)c2cccs2)cc1	none
O=C(Nc1ccccc1)NC1CCN(Cc2c(F)cccc2Cl)CC1	none
COc1ccc(C(=O)N2CCCCCC2)cc1OC1CCN(C(C)=O)CC1	none
CN(C(=O)NC(=O)C1=C(N2CCOCC2)/C(=C/c2ccccc2)CC1)S(C)(=O)=O	MEKK3 PB1 HTS 2.0[inhibitor], MEKK2 WT-MEK5 -2.0[inhibitor] | MEKK2wt confirm inactive | MEKK2mut confirm inactive | MEKK3-MEK5 inh inactive
Cc1ccc(S(=O)(=O)N2CCN(S(=O)(=O)N3CCCCC3)CC2)c(C)c1	MEKK3 PB1 HTS 1.0[inhibitor], MEKK2 WT-MEK5 -3.0[inhibitor] | MEKK2wt confirm inactive | MEKK2mut confirm inactive | MEKK3-MEK5 inh inactive
Cc1ccc(C)c(N2CCN(CCCNC(=O)Cn3cccc3C(=O)c3ccccc3)CC2)c1	MEKK2 WT-MEK5 176.0 | MEKK2wt confirm inactive | MEKK2mut confirm inactive | MEKK3-MEK5 inh inactive
CN(C)c1ccc(/C=C(/NC(=O)c2ccccc2Cl)C(=O)NCCN2CCOCC2)cc1	none
Nc1cc(N2CCOCC2)c(Cl)cc1[N+](=O)[O-]	MEKK3 PB1 HTS 73.0[inhibitor] | MEKK2wt confirm inactive | MEKK2mut confirm inactive | MEKK3-MEK5 inh inactive
Cc1ccccc1OCCNC(=O)CNC(=O)c1ccccc1O	MEKK3 PB1 HTS 79.0[inhibitor] | MEKK2wt confirm inactive | MEKK2mut confirm inactive | MEKK3-MEK5 inh inactive
O=C(O)CC(NS(=O)(=O)c1c(F)cc(F)cc1Br)c1ccccc1Cl (stereo not drawn)	MEKK2 mut-MEK5 279.0 | MEKK2wt confirm inactive | MEKK2mut confirm inactive | MEKK3-MEK5 inh inactive
CC(C)C(NC(=O)c1ccc(C(C)(C)C)cc1)C(=O)NCCc1ccccn1 (stereo not drawn)	none
CCc1cccc2c(C(=O)COC(=O)c3cccc(S(=O)(=O)N(C)C4CCCCC4)c3)c[nH]c12	MEKK3 PB1 HTS 132.0 | MEKK2wt confirm inactive | MEKK2mut confirm inactive | MEKK3-MEK5 inh inactive
CCOC(=O)NC1(C(F)(F)F)NC(=O)N(c2ccc(F)cc2)C1=O (stereo not drawn)	none
CC1CN(c2ccc([N+](=O)[O-])c(NCCOc3ccc(Cl)cc3)c2)CC(C)N1 (stereo not drawn)	MEKK2 WT-MEK5 222.0, MEKK2 mut-MEK5 48.0 | MEKK2wt confirm inactive | MEKK2mut confirm inactive | MEKK3-MEK5 inh inactive
CC1CN(c2ccc([N+](=O)[O-])c(NCCOc3ccccc3)c2)CC(C)N1 (stereo not drawn)	MEKK2 WT-MEK5 170.0 | MEKK2wt confirm inactive | MEKK2mut confirm inactive | MEKK3-MEK5 inh inactive
C[C@H](NC(=O)c1ccccc1)C(=O)Nc1nc(-c2ccccn2)cs1	none

Assay outcomes (PubChem)
